Experiments:
Type in all cases: ADME
[1] = target: T1, UDP-glucuronosyltransferase 2B4 (Homo sapiens, UniProt P06133); assay: Activity of human UGT2B4 expressed in microsomes isolated from baculovirus infected insect cell assessed as enzyme-mediated (2S,3S,4S,5R,6R)-3,4,5-trihydroxy-6-(5-(4-((6-methoxy-1-methyl-1H-benzo[d]imidazol-2-yl)methoxy)benzyl)-2,4-dioxothiazolidin-3-yl)tetrahydro-2H-pyran-2-carboxylic acid formation at 20 uM after 4 hrs by radio-HPLC/LC-MS/MS analysis in presence of UDPGA
T1 sequence (P06133 whole entry): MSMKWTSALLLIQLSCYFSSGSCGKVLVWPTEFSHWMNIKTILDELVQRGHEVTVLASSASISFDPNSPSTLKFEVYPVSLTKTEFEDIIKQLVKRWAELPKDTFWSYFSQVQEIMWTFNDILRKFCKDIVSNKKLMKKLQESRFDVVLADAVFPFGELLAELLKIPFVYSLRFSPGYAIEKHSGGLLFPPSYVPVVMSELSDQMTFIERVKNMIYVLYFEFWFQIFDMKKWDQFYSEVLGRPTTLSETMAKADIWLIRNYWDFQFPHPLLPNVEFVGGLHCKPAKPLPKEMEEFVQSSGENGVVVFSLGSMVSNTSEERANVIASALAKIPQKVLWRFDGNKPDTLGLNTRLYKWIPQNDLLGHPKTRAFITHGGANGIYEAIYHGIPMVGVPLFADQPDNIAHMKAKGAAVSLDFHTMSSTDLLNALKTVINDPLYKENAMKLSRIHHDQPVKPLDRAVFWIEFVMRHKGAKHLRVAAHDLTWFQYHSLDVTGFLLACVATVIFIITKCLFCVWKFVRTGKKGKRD

Cytochrome P450 2C19 = Cytochrome P450 2C19 (Homo sapiens, UniProt P33261); assay: Activity of human CYP2C19 expressed in microsomes isolated from baculovirus infected insect cell assessed as enzyme-mediated 5-hydroxy-5-(4-((6-methoxy-1-methyl-1H-benzo[d]imidazol-2-yl)methoxy)benzyl)thiazolidine-2,4-dione formation at 20 uM after 2 hrs by radio-HPLC/LC-MS/MS analysis in presence of NADPH-generating system and NADPH-generating system/SAM
In short: (§1)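 Baculovirus/insect-cell microsomes expressing single human CYPs, 1 mg/ml protein, with 50 mM potassium phosphate (pH 7.4) or 100 mM Tris-HCl (pH 7.5). NADPH-generating system: 2 mM NADP⁺, 20 mM glucose 6-phosphate, 2 units/ml G6PDH, 10 mM MgCl₂. [¹⁴C]rivoglitazone at 20 μM, 2 h at 37°C with shaking. Control used insect-cell control supersomes. Stopped with acetonitrile; supernatant concentrated under nitrogen; metabolites analysed by radio-HPLC, LC-MS and LC-MS/MS.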

[2] = target: T2, UDP-glucuronosyltransferase 1A10 (Homo sapiens, UniProt Q9HAW8); assay: Activity of human UGT1A10 expressed in microsomes isolated from baculovirus infected insect cell assessed as enzyme-mediated (2S,3S,4S,5R,6R)-6-((1-carboxy-2-(4-((6-methoxy-1-methyl-1H-benzo[d]imidazol-2-yl)methoxy)phenyl)ethylthio)carbonylamino)-3,4,5-trihydroxytetrahydro-2H-pyran-2-carboxylic acid formation at 20 uM after 4 hrs by radio-HPLC/LC-MS/MS analysis in presence of UDPGA
T2 sequence (Q9HAW8 whole entry): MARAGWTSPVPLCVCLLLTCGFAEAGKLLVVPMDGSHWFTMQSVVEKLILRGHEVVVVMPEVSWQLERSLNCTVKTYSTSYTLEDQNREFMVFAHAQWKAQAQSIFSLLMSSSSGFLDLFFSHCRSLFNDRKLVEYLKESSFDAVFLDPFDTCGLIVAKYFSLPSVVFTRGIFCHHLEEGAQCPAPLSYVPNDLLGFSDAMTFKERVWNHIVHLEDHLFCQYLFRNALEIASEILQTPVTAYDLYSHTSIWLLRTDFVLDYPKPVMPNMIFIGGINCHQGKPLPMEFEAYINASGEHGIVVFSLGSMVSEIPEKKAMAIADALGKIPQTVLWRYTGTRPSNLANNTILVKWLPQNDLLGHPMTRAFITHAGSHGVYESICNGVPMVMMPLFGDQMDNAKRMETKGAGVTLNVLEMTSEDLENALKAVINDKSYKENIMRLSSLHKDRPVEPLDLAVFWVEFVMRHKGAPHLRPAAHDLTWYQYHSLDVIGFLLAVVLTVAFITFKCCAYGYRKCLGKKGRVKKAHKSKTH
In short: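 Alamethicin (50 μg/mg protein, 15 min on ice) pretreated expressed human UGT microsomes (1 mg/ml protein) from baculovirus-infected insect cells. Incubation with [¹⁴C]rivoglitazone (20 μM) in 100 mM Tris-HCl (pH 7.5) with 10 mM MgCl₂, started by 5 mM UDPGA, 4 h at 37°C with shaking. UGT insect-cell control supersomes were run alongside. Acetonitrile stop, concentrated supernatant analysed by radio-HPLC, LC-MS and LC-MS/MS.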

Cytochrome P450 1A2 = target: T3, Cytochrome P450 1A2 (Homo sapiens, UniProt P05177); assay: Activity of human CYP1A2 expressed in microsomes isolated from baculovirus infected insect cell assessed as enzyme-mediated 2-mercapto-3-(4-((6-methoxy-1-methyl-1H-benzo[d]imidazol-2-yl)methoxy)phenyl)propanamide formation at 20 uM after 2 hrs by radio-HPLC/LC-MS/MS analysis in presence of NADPH-generating system and NADPH-generating system/SAM; in short: as §1
T3 sequence (P05177 whole entry): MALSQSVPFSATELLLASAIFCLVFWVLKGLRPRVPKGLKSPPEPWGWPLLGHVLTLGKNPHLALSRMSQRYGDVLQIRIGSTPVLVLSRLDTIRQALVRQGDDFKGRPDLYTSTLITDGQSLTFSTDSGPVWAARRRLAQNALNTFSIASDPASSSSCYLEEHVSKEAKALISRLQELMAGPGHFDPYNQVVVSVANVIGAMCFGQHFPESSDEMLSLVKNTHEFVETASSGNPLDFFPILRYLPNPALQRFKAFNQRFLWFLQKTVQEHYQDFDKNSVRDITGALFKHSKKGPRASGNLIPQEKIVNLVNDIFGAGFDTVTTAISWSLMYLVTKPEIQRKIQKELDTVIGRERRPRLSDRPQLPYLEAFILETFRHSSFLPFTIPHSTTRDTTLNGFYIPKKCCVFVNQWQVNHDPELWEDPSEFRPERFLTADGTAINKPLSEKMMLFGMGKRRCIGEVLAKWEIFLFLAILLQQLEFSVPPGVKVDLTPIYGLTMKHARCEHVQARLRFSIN

[3] = target: T4, UDP-glucuronosyltransferase 2B7 (Homo sapiens, UniProt P16662); assay: Activity of human UGT2B7 expressed in microsomes isolated from baculovirus infected insect cell assessed as enzyme-mediated 3-(4-((6-methoxy-1-methyl-1H-benzo[d]imidazol-2-yl)methoxy)phenyl)-2-(methylthio)propanamide formation at 20 uM after 4 hrs by radio-HPLC/LC-MS/MS analysis in presence of NADPH-generating system/SAM in presence of UDPGA and UDPGA/SAM
T4 sequence (P16662 whole entry): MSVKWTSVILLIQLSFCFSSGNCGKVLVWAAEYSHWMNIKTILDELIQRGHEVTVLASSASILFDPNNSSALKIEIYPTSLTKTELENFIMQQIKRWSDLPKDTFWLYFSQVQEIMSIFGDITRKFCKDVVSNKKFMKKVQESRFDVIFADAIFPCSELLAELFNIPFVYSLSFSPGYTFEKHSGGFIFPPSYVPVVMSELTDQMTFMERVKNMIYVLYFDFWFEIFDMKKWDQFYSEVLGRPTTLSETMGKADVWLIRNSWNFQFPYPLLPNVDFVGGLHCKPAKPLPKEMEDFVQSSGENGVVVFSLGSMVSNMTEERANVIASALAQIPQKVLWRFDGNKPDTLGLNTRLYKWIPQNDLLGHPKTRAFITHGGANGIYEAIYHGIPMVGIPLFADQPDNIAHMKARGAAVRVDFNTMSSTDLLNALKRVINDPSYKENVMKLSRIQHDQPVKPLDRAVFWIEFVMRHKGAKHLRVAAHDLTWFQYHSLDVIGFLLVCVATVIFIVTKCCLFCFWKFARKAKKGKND

Chain of Cytochrome P450 2C19 (P33261 whole entry): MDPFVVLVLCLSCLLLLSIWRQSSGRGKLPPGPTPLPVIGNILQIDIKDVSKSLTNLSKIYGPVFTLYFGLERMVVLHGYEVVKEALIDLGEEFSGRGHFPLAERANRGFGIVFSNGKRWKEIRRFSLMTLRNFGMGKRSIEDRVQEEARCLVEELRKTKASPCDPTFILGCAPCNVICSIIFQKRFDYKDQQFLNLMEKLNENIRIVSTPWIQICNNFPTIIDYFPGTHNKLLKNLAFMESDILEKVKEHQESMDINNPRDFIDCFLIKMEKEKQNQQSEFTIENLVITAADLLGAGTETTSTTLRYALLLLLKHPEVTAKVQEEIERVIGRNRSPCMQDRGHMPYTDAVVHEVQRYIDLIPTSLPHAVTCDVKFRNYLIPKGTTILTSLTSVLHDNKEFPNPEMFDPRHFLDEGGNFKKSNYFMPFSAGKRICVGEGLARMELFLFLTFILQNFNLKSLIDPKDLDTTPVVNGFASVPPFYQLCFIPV

Drug metabolism [1]: metabolite_not_detected
Drug metabolism (Cytochrome P450 2C19): metabolite_detected
Drug metabolism [2]: metabolite_not_detected
Drug metabolism (Cytochrome P450 1A2): metabolite_detected
Drug metabolism [3]: metabolite_not_detected
SMILES: COc1ccc2nc(COc3ccc(C[14CH]4SC(=O)NC4=O)cc3)n(C)c2c1.Cl (racemic)

— ChEMBL document CHEMBL3526048, “In vitro metabolism of rivoglitazone, a novel peroxisome proliferator-activated receptor γ agonist, in rat, monkey, and human liver microsomes and freshly isolated hepatocytes” (Drug Metab Dispos, 2011)
